By MIC is commonly meant the lowest concentration found to suppress growth. Higher therefore signals a less susceptible organism. As usually defined, the Ki is the dissociation constant of the complex between target and ligand, obtained from inhibition or displacement. Lower therefore signals a stronger hold on the target.

This is an account of results in ChEMBL document CHEMBL1140385, “Synthesis and antibacterial activity of 3-substituted-6-(3-ethyl-4-methylanilino)uracils” (J Med Chem, 2005).

Structures are written as SMILES. ≈ marks a conversion by molar mass, not a printed value.

Experiment [1] concerns Enterococcus faecium. Description: In vitro minimum inhibitory concentration against Enterococcus fecium upon incubation at 37 degree C for 16 to 24 hr by dissolving in DMSO (1%). It counts as functional. The procedure, abridged:
(§1)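 Broth microdilution (modified NCCLS M7-A4). Enterococci grown to log phase in brain-heart infusion broth, seeded at (3-7) × 10⁵ CFU/mL. Compounds 2-fold diluted from DMSO stocks, 20 to 1.25 µg/mL, final 1% DMSO, in duplicate. Incubated 37 °C, 16-24 h, with shaking. OD600 read.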

In experiment [2] the test system is Staphylococcus aureus. In words: In vitro minimum inhibitory concentration against Staphylococcus aureus upon incubation at 37 degree C for 16 to 24 hr by dissolving in DMSO (1%). The class given is functional.
The next experiment has as its system Bacillus subtilis. In words: In vitro minimum inhibitory concentration against Bacillus subtilis upon incubation at 37 degree C for 16 to 24 h. It counts as functional.
The test system of experiment [3] is Enterococcus faecalis. In words: In vitro minimum inhibitory concentration against Enterococcus faecalis upon incubation at 37 degree C for 16 to 24 hr by dissolving in DMSO (1%). The class given is functional. The procedure, abridged: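 Log-phase E. faecalis was grown in brain-heart infusion broth and seeded at (3-7) × 10^5 CFU/mL. Duplicate 2-fold dilutions ran from 20 to 1.25 µg/mL, final 1% DMSO. After 16-24 h at 37 °C with shaking, OD600 was read.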

The target in experiment [4] is DNA polymerase III PolC-type (Bacillus subtilis (strain 168), UniProt P13267). Description: Inhibitory concentration against Bacillus subtilis DNA polymerase IIIC using [3H]dTMP 250 pM (30 degree C for 10 min). The procedure, abridged:
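Homogeneous recombinant B. subtilis pol IIIC, 0.025-0.06 units, acted on activated calf thymus DNA with Mg2+, DTT, glycerol, dATP, dCTP, dTTP and [3H]dTTP, without dGTP. Compounds were serially diluted from DMSO. Reactions ran 10 min at 30 °C, were stopped with TCA-pyrophosphate, and the filter-collected precipitate was scintillation counted. Apparent Ki was read directly from this truncated assay; average standard deviation ±44%.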

In experiment [5] the test system is Staphylococcus aureus. In words: In vitro minimum inhibitory concentration against Staphylococcus aureus (Smith) upon incubation at 37 degree C for 16 to 24 hr by dissolving in DMSO (1%). It counts as functional.
Experiment [6] relates to Enterococcus faecium. Description: In vitro minimum inhibitory concentration against Vancomycin resistant Enterococci faecium upon incubation at 37 degree C for 16 to 24 hr by dissolving in DMSO (1%). The class given is functional. In outline:
as §1

Experiment [7] relates to Staphylococcus aureus. In words: Serum effect on MIC against Staphylococcus aureus (Smith) as ratio of MIC value in presence and absence of 50% fetal calf serum. It counts as functional. In outline:
(§2)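 Broth microdilution MIC was repeated with 50% fetal calf serum added to the growth medium (LB for S. aureus, brain-heart infusion broth for E. faecalis). The inoculum was (3-7) × 10^5 CFU/mL in 1% DMSO, incubated at 37 °C for 16-24 h, and read by OD600. The serum effect is the MIC with serum relative to the MIC without serum.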

The subject of experiment [8] is Staphylococcus aureus. In words: In vitro minimum inhibitory concentration against Methicillin-resistant Staphylococcus aureus upon incubation at 37 degree C for 16 to 24 hr by dissolving in DMSO (1%). It counts as functional. The procedure, abridged: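 Broth microdilution (modified NCCLS M7-A4). Staphylococci grown to log phase in Luria broth, seeded at (3-7) × 10⁵ CFU/mL. Compounds 2-fold diluted from DMSO stocks, 20 to 1.25 µg/mL, final 1% DMSO, in duplicate. Incubated 37 °C, 16-24 h, with shaking. OD600 read.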

Experiment [9] relates to Enterococcus faecalis. Description: Serum effect on MIC of compound was measured against Enterococcus faecalis as ratio of MIC value in presence and absence of 50% fetal calf serum. It counts as functional. In outline:
as §2

Experiment [10] deals with Staphylococcus aureus. In words: Effect on survival of staphylococcus aureus (Smith) ip-infected mice at a concentration 10 mg/kg. The class given is functional. In outline:
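Male pathogen-free Swiss-Webster mice (20-24 g), groups of five, infected ip with ca. 10⁸ CFU log-phase S. aureus Smith (grown 37 °C in LB, washed, in 0.5 mL LB). Single ip dose 15 min post-infection, in 10% DMSO/peanut oil or PBS. Survivors counted at 72 h post-infection.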

Sequence of DNA polymerase III PolC-type (P13267 whole entry, the tested form may be a part): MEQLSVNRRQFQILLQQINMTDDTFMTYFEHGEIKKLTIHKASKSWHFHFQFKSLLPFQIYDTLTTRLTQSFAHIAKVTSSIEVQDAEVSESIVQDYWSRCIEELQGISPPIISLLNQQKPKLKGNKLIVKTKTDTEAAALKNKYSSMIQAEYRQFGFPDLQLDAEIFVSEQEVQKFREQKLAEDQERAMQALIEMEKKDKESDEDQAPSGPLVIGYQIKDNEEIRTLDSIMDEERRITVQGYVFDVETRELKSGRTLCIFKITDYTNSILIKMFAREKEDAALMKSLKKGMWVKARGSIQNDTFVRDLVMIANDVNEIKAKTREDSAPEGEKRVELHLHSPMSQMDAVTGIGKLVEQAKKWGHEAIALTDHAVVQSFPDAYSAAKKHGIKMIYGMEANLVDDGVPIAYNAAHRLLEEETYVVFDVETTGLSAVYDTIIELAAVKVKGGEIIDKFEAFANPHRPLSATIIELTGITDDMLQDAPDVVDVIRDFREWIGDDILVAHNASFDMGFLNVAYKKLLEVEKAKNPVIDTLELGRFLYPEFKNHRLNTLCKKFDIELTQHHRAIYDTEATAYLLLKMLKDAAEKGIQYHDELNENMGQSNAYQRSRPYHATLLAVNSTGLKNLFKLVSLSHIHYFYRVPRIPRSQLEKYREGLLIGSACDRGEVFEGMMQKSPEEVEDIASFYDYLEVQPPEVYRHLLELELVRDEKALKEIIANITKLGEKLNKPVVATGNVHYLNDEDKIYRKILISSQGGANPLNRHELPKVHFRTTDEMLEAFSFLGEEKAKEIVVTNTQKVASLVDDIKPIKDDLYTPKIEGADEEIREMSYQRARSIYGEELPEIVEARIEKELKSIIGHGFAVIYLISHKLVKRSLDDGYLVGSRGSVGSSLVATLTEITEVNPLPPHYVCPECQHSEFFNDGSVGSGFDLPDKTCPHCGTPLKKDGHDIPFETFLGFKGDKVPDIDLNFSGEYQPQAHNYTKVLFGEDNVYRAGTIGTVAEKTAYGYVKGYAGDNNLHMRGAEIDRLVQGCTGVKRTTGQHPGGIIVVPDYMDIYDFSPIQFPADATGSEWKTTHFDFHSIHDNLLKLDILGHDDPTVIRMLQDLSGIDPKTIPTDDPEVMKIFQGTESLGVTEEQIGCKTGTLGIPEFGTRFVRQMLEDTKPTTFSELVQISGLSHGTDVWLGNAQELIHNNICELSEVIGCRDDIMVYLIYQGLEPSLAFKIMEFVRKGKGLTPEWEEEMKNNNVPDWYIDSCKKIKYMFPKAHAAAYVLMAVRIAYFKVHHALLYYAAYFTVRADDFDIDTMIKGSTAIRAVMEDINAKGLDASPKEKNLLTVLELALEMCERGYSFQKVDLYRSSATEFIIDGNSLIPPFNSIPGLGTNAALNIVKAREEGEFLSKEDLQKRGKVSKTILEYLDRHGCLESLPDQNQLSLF

Turning to `CCc1cc(Nc2cc(=O)n(CCCCNCCO)c(=O)[nH]2)ccc1C`, the MIC in the experiment with Enterococcus faecium [1], against Staphylococcus aureus [2], against Bacillus subtilis, in the experiment with Enterococcus faecalis [3] and with Staphylococcus aureus [5] was greater than 20 µg/mL each time. The affinity in experiment [4] corresponds to a Ki of 28 nM.

As for `CCc1cc(Nc2cc(=O)n(CCCCCO)c(=O)[nH]2)ccc1C`, the MIC is 2.5 µg/mL (≈ 7.54 µM) with Enterococcus faecium [6]; 2.5 µg/mL (≈ 7.54 µM) against Enterococcus faecium [1]; 5 µg/mL (≈ 15.1 µM) against Staphylococcus aureus [2]; less than 1.25 µg/mL against Bacillus subtilis; 5 µg/mL (≈ 15.1 µM) in the experiment with Staphylococcus aureus [8]; 2.5 µg/mL (≈ 7.54 µM) in the experiment with Enterococcus faecalis [3]. For the same compound, the MIC in the experiment with Staphylococcus aureus [5] worked out at 2.5 µg/mL (≈ 7.54 µM). Further, the “MIC+/MIC-” value in the experiment with Staphylococcus aureus [7] turned out to be 11.6. This compound also showed a Ki in [4] of 43 nM.

As to `CCc1cc(Nc2cc(=O)n(CCOC)c(=O)[nH]2)ccc1C`, the MIC in the experiment with Enterococcus faecium [6] was 2.5 µg/mL (≈ 8.24 µM); in the experiment on Enterococcus faecium [1] it was 2.5 µg/mL (≈ 8.24 µM); in the experiment with Staphylococcus aureus [2], 2.5 µg/mL (≈ 8.24 µM); with Bacillus subtilis, less than 1.25 µg/mL; against Staphylococcus aureus [8], 5 µg/mL (≈ 16.5 µM); in the experiment on Enterococcus faecalis [3] it was 5 µg/mL (≈ 16.5 µM). The same compound displayed an MIC in the experiment on Staphylococcus aureus [5] of 2.5 µg/mL (≈ 8.24 µM). Besides, in the experiment on Staphylococcus aureus [7], the “MIC+/MIC-” value was determined as 6.9. In [4], this compound had a Ki of 127 nM.

As for `CCc1cc(Nc2cc(=O)n(CCCN3CCOCC3)c(=O)[nH]2)ccc1C`, the MIC against Enterococcus faecium [6] is 5 µg/mL (≈ 13.4 µM); in the experiment on Enterococcus faecium [1], 5 µg/mL (≈ 13.4 µM); with Staphylococcus aureus [8] it was 10 µg/mL (≈ 26.8 µM); in the experiment with Enterococcus faecalis [3], 10 µg/mL (≈ 26.8 µM); with Staphylococcus aureus [5], 10 µg/mL (≈ 26.8 µM). In addition, the “MIC+/MIC-” value stood at 1.6 with Enterococcus faecalis [9] and 2.9 in the experiment with Staphylococcus aureus [7].

With `CCn1cc(C(=O)O)c(=O)c2cc(F)c(N3CCNCC3)cc21` [NORFLOXACIN], the MIC in the experiment with Enterococcus faecium [6] turned out to be 80 µg/mL (≈ 251 µM); in the experiment on Enterococcus faecium [1], 10 µg/mL (≈ 31.3 µM); with Staphylococcus aureus [2], 0.625 µg/mL (≈ 1.96 µM); in the experiment with Bacillus subtilis, 0.313 µg/mL (≈ 0.98 µM); with Staphylococcus aureus [8] it was 40 µg/mL (≈ 125 µM); in the experiment with Enterococcus faecalis [3] it was 2.5 µg/mL (≈ 7.83 µM). In the experiment on Staphylococcus aureus [5], the MIC is 0.156 µg/mL (≈ 0.489 µM). The “MIC+/MIC-” value in the experiment on Enterococcus faecalis [9] is 2.2; in the experiment with Staphylococcus aureus [7] it was 0.4.

As to `CCc1cc(Nc2cc(=O)n(CCOCCOc3ccccc3)c(=O)[nH]2)ccc1C`, the MIC is 5 µg/mL (≈ 12.2 µM) against Enterococcus faecium [6]; 2.5 µg/mL (≈ 6.11 µM) in the experiment with Enterococcus faecium [1]; 20 µg/mL (≈ 48.8 µM) with Staphylococcus aureus [2]; less than 1.25 µg/mL in the experiment with Bacillus subtilis; 20 µg/mL (≈ 48.8 µM) with Staphylococcus aureus [8]; 5 µg/mL (≈ 12.2 µM) against Enterococcus faecalis [3]. The compound further yielded an MIC in the experiment on Staphylococcus aureus [5] of 20 µg/mL (≈ 48.8 µM). The “MIC+/MIC-” value with Staphylococcus aureus [7] is listed as greater than 5.6. Further, the affinity in [4] corresponds to a Ki of 56 nM.

Consider `CCc1cc(Nc2cc(=O)n(CCCCCOC(C)=O)c(=O)[nH]2)ccc1C`, for which the MIC with Enterococcus faecium [6] amounted to 3.75 µg/mL (≈ 10 µM); against Enterococcus faecium [1], 3.75 µg/mL (≈ 10 µM); against Staphylococcus aureus [2], 5 µg/mL (≈ 13.4 µM); in the experiment on Bacillus subtilis it was 0.625 µg/mL (≈ 1.67 µM); in the experiment on Staphylococcus aureus [8], 2.5 µg/mL (≈ 6.69 µM); in the experiment with Enterococcus faecalis [3] it was 5 µg/mL (≈ 13.4 µM). This compound also registered an MIC against Staphylococcus aureus [5] of 7.5 µg/mL (≈ 20.1 µM). For the same compound, in experiment [4], the Ki was 68 nM.

For the compound `CCc1cc(Nc2cc(=O)n(CCCO)c(=O)[nH]2)ccc1C`, the MIC in the experiment on Enterococcus faecium [6] was 2.5 µg/mL (≈ 8.24 µM); against Enterococcus faecium [1] it was 2.5 µg/mL (≈ 8.24 µM); in the experiment on Staphylococcus aureus [2] it was 2.5 µg/mL (≈ 8.24 µM); with Bacillus subtilis, less than 1.25 µg/mL; against Staphylococcus aureus [8], 5 µg/mL (≈ 16.5 µM); with Enterococcus faecalis [3], 5 µg/mL (≈ 16.5 µM). This compound showed an MIC in the experiment with Staphylococcus aureus [5] of 5 µg/mL (≈ 16.5 µM). Also, the “MIC+/MIC-” value in the experiment with Staphylococcus aureus [7] was found to be 5.6. The Ki in experiment [4] came out at 130 nM.

In the experiment on Staphylococcus aureus [10], `CCc1cc(Nc2cc(=O)n(CCCC#N)c(=O)[nH]2)ccc1C` returned an Activity of 2. Besides, the MIC against Enterococcus faecium [6], against Enterococcus faecium [1], in the experiment with Staphylococcus aureus [2], in the experiment on Staphylococcus aureus [8] and against Enterococcus faecalis [3] was 5 µg/mL (≈ 16 µM) each time. In the experiment on Staphylococcus aureus [7], the “MIC+/MIC-” value was found to be 5.4.

For `CCc1cc(Nc2cc(=O)n(CCN3CCOCC3)c(=O)[nH]2)ccc1C`, the MIC came out at 5 µg/mL (≈ 13.9 µM) against Enterococcus faecium [6], 10 µg/mL (≈ 27.9 µM) with Staphylococcus aureus [2], 5 µg/mL (≈ 13.9 µM) in the experiment with Staphylococcus aureus [8] and 5 µg/mL (≈ 13.9 µM) in the experiment on Enterococcus faecalis [3]. The figures for the “MIC+/MIC-” value in the experiment with Enterococcus faecalis [9] and in the experiment on Staphylococcus aureus [7] were 2.7 and 5.5, respectively.
